# M5 ag: agonists of human muscarinic M5 receptor (CHRM5) | P08912 | CHO-K1 hM5 cells, Fluo-8 calcium fluorescence; 0% DMSO wells, 100% maximal acetylcholine response | activation, % at 3 µM | hit rate 0.19% among 360,000;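 active = activation above the run's mean over test compounds plus 3 SD, cut at about 23% in these data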;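 also: signal is peak over basal fluorescence ratio across the kinetic read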
# Target sequence (P08912 whole entry, looked up): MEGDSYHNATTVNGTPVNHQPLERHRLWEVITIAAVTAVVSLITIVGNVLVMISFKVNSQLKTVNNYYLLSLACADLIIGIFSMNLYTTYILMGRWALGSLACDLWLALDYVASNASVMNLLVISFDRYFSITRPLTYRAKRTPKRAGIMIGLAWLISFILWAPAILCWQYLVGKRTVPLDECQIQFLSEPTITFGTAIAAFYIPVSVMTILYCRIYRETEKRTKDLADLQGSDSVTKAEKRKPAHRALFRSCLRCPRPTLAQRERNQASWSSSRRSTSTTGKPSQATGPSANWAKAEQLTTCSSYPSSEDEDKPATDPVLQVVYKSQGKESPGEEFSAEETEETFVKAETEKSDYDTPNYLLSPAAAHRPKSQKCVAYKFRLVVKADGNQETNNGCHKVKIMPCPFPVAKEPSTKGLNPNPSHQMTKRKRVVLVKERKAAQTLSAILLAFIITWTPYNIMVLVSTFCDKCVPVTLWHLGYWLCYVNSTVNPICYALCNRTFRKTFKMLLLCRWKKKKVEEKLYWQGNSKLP
# CHRM4 PAM: potentiates acetylcholine response at human M4 receptor | P08173 | CHO-K1 hM4/Gqi5, Fluo-8 calcium fluorescence, ACh EC20; 0% = ACh EC20, 100% = maximal ACh | activation, % at 3 µM | hit rate 0.4% among 360,000 | AID 624126;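 active = activation above its plate's cutoff, the mean activation of sample wells plus 3 SD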
# M4 ag: CHRM4 agonism in calcium assay; AID 624127; P08173; hit rate 0.14% among 360,000; CHO-K1 hM4/Gqi5, Fluo-8 calcium fluorescence; vehicle 0%, full acetylcholine response 100%; activation, % at 3 µM;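 active = activation above the run mean over all test wells plus 3 SD, cut at about 32% in these data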;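 also: peak over basal fluorescence ratio per well then scaled between controls; 0% = DMSO wells and 100% = acetylcholine at EC100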
# M5 PAM: potentiates acetylcholine response at human M5 receptor; CHO-K1 hM5, Fluo-8 calcium, ACh EC20 PAM; 0% = ACh EC20, 100% = ACh EC100; activation, % at 3 µM; hit rate 0.3% among 360,000;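 active = activation above the run cutoff, the mean activation of all test compounds plus 3 SD, cut at about 18% in these data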
#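 System: CHO-K1 hM5 cells. Reagent: acetylcholine, EC20 level. Compound dosing: single dose, 3 µM nominal final test concentration. Timing: Post-acetylcholine fluorescence recording 140 s. Detection: Fluo-8 calcium fluorescence. Read-out: % activation, ACh-normalized. Benchmarks: ACh EC20 and EC100 wells. Repeats: singlicate, one well per test compound.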
# CHRM4 antagonist: blocks acetylcholine activation of human M4 receptor. hit rate 0.73% among 360,000. CHO-hM4 cells, ACh EC80, Fluo-8 calcium fluorescence. AID 624125. inhibition, % at 3 µM;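 active = inhibition above its plate's cutoff, the mean inhibition of sample wells plus 3 SD, cut at about 27% in these data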;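 also: 0% = acetylcholine EC80 with DMSO and 100% = DMSO without agonist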
# M5 antag: blocks acetylcholine activation of human M5 receptor; hit rate 0.59% among 360,000; AID 624040; CHO-hM5 cells, Fluo-8 calcium fluorescence, ACh EC80; inhibition, % at 3 µM;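 active = inhibition above a per-plate cutoff, the mean of that plate's test compounds plus 3 SD, cut at about 27% in these data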;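 also: 0% = acetylcholine EC80 with DMSO and 100% = DMSO without agonist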
# An asterisk follows results filed as active. Rows were chosen to be rich in hits. Some 1.8% of all compounds tested hit in one or more screens of this group.
SMILES,M5 ag,CHRM4 PAM,M4 ag,M5 PAM,CHRM4 antagonist,M5 antag
CCN(CC)C1=NC=CC(c2ccccc2)=CC1C (configuration not stated),-7,-32,2,-12,39*,8
CCC(=O)N(CC)c1nc(-c2ccc(OC)cc2)cs1,4,-22,59*,-7,9,8
CC(=O)OC[C@]12CC[C@H]3[C@@](C)(CC[C@H]4C(C)(C)CCC[C@]34C)[C@@H]1CC(C1=CC(=O)OC1O)O2 (some centres not stated),1,-13,2,-2,88*,13
CC(C)c1ccc(-c2nnc(SCC(=O)NC3CC3)n2C)cc1,2,-4,1,30*,10,14
CCOC(=O)c1sc(NC(=O)c2ccc(Cl)s2)cc1C,1,4,1,-3,-2,-1
CN1CCN(S(=O)(=O)c2ccc(NC(=O)Nc3cccc(Cl)c3)cc2)CC1,3,-8,13,-3,29*,12
CC(C)N1CCN(C(=O)c2ccc(NC(=O)c3ccc(Br)o3)cc2)CC1,3,10,1,20*,0,-2
CCOc1ccc(N2C(=O)CSC2=S)cc1,1,4,0,18*,-5,-1
COc1ccc(F)cc1Cn1nc(C(=O)O)c2ccccc2c1=O,-1,-6,1,1,10,8
CS(=O)(=O)c1sc(C#N)c2c1C(=O)CC(c1ccccc1)C2 (configuration not stated),-19,-15,8,-20,76*,31*
O=C(NC(c1ccccc1)C(Cl)(Cl)Cl)c1ccccc1 (configuration not stated),-4,-7,1,-2,0,5
Cc1c(C(=O)NC2CCS(=O)(=O)C2)oc2ccccc12 (configuration not stated),-3,-8,0,-4,1,27*
N=C(N)c1ccc(O)cc1,0,28*,1,1,-9,-2
CCN(CC)c1nc2c(c(=O)n(C)c(=O)n2C)n1CCCc1ccccc1,2,-2,2,-1,-9,9
CC(C)C(NC(=O)OCc1ccccc1)C(=O)NC1CCCCC1 (configuration not stated),1,31*,2,2,3,9
CCCn1c(=S)[nH]c2cc(C(=O)NCC3CCCO3)ccc2c1=O (configuration not stated),4,-2,4,-5,7,4
COc1cccc(C(=O)Oc2cc3c4c(c2)C(C)=CC(C)(C)N4C(=O)C3=O)c1,57*,-8,7,0,24,46*
CCn1c(CNc2ccc(C)cc2)nnc1SCC(=O)NCc1ccccc1,-5,31*,1,-1,1,3
COc1ccc2oc(C(=O)Nc3nccs3)c(C)c2c1,-4,7,1,6,-3,0
Cc1ccc(-c2nc3sc4c(c3c(=O)n2N)CCCC4)cc1,1,38*,0,10,7,1
CC1OC2CC(=O)OC2C2=C1C(=O)c1c(O)cccc1C2=O (configuration not stated),20,6,8,2,29*,45*
O=C(Nc1ccccc1C(F)(F)F)C(O)(c1ccccc1)C1CCCCC1 (configuration not stated),-3,10,1,4,-7,10
O=[N+]([O-])c1ccccc1/C=N/NC1=NCCN1,0,11,1,19*,-10,-9
Cc1noc(C)c1COc1ccc(C(=O)NCCc2ccccn2)cc1,-2,29*,5,9,-15,2
CCSc1nnc(NC(=O)Cn2cnc3c2c(=O)n(C)c(=O)n3C)s1,-4,-6,0,4,1,9
SMILES,M5 ag,CHRM4 PAM,M4 ag,M5 PAM,CHRM4 antagonist,M5 antag
COc1ccc(C(=O)Nc2ccc([N+](=O)[O-])cn2)c(OC)c1,-1,0,1,20*,-1,11
CC(=O)c1cccc(S(=O)(=O)N2CCC(C(=O)O)CC2)c1,1,-9,1,5,-6,-8
CCN1/C(=C/c2cc[n+](CCCS(=O)(=O)[O-])c3ccccc23)Sc2ccccc21,-1,1,0,5,2,0
CCCCc1ccc(NC(=O)Nc2cc(C)nn2C)cc1,-2,-7,3,14,-13,-2
C[C@H](CO)N1C[C@H](C)[C@@H](CN(C)S(C)(=O)=O)Oc2ccc(NC(=O)Nc3ccccc3)cc2C1=O,2,4,3,22*,-2,0
Cc1c(Cl)cccc1NC(=S)NCC1COc2ccccc2O1 (configuration not stated),-1,-14,14,-20,4,39*
CCC(C)(C#CCN1CCCCC1)OCCC#N (configuration not stated),-8,-16,0,-18,47*,60*
CC(=O)c1ccc(N2CCN(C(=S)Nc3ccc(Oc4ccccc4)cc3)CC2)cc1,2,-21,13,-31,19,35*
COc1ccc(-n2cnnc2SCC(=O)Nc2cccnc2Cl)cc1,-1,0,0,7,4,7
Cc1cc(Cl)ccc1NC(=S)NCc1ccc(S(N)(=O)=O)cc1,-3,-5,1,-2,6,1
COCCNC(=S)N1CCN(c2cccc(C)c2C)CC1,1,-5,16,-17,7,28*
Cc1ccc(NC2=NCC(=O)N2Cc2ccc3c(c2)OCO3)c(C)c1,1,5,3,6,-8,-8
O=C(O)C1CCCCC1C(=O)NCc1ccccc1 (configuration not stated),0,-3,0,-4,2,4
CCC(=O)N1CCC1(C)C(=O)Nc1ncc(C)s1 (configuration not stated),3,19*,1,0,-13,10
N#CCCn1nc(-c2ccccc2)cc1Nc1ccccc1NC(=O)c1cccs1,-2,-6,6,22*,-9,-14
O=C(NCc1nc2ccccc2[nH]1)C1=C[C@H](c2ccc3c(c2)OCO3)C[C@H](OCc2ccc(CO)cc2)O1,-3,0,9,-16,-10,10
Cc1nn(CC(=O)Nc2ccc(C(=O)N3CCCCC3)cc2)c(=O)c2ccccc12,-2,-1,0,-5,6,0
